Two molecules from ChEMBL document CHEMBL1132613 (J Med Chem, 1999) can be followed below.

Assay [1] concerns the target 5-hydroxytryptamine receptor 2A (Homo sapiens, UniProt P28223). The experiment in a line: Compound was tested for the displacement of [125I]DOI from cloned human 5-hydroxytryptamine 2A receptor. In a few lines:
(§1)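 Membranes from AV12 hamster fibroblasts stably expressing human 5-HT2A or 5-HT2C. [125I]DOI was about 0.07–0.15 nM final. Buffer was 50 mM Tris-HCl pH 7.4 with 10 μM pargyline, 9.75 mM MgCl2, 0.5 mM Na2-EDTA and 0.1% Na ascorbate. Incubation was 30 min at 37 °C with about 40 μg protein (2A) or 30 μg (2C). Nonspecific binding used 1 μM ketanserin (2A) or 10 μM mianserin (2C). Read by gamma counting; sigmoid nonlinear regression.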
(Loss of bound radioactivity is the signal in a displacement assay; it reports binding, not function.)

Assay [2] deals with Rattus norvegicus. The experiment in a line: Percentage of animals failing to emit 50 lever presses within 15 min in LSD trained rats at a compound dose of 2.0 mg/kg. It is filed as functional. Put shortly: (§2)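 Male Sprague–Dawley rats (200–220 g) in a two-lever, FR50 food-reinforced task. Rats were trained to discriminate saline from LSD tartrate (0.08 mg/kg), DOI HCl (0.4 mg/kg) or LY293284 (0.025 mg/kg) in 15-min sessions. %SDL is the share of rats making over 80% of presses on the drug lever. %D is the share failing to make 50 presses within 15 min. ED50 by Litchfield–Wilcoxon log-probit.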

For assay [3], the system named is Rattus norvegicus. The experiment in a line: Percentage of animals failing to emit 50 lever presses within 15 min in […] trained rats at a compound dose of 2 mg/kg. It is filed as functional. In a few lines: (§3)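 Two-lever drug discrimination in male Sprague–Dawley rats (200–220 g at start), trained against saline on LSD tartrate (0.08 mg/kg), DOI HCl (0.4 mg/kg) or LY293284 (0.025 mg/kg). FR50 food-pellet reinforcement, levers counterbalanced, 15-min sessions at 22–24 °C. %D is the share of tested rats not completing 50 lever presses within 15 min.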

Assay [4] has as its target T1, 5-hydroxytryptamine receptor 2C (Homo sapiens, UniProt P28335).
T1 sequence (P28335 whole entry): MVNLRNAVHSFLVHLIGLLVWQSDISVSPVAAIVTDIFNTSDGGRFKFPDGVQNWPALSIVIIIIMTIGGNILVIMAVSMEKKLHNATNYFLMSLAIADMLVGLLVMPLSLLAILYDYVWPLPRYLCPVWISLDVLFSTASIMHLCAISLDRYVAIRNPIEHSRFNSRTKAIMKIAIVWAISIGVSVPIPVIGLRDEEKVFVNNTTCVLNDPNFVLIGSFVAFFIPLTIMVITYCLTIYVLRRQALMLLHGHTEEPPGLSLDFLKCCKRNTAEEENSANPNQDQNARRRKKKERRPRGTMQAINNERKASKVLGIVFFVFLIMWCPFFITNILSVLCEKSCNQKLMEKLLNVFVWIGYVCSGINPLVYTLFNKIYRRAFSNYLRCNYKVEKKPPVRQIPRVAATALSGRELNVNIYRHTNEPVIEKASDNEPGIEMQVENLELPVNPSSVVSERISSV
The experiment in a line: Compound was tested for the displacement of [125I]DOI from cloned human 5-hydroxytryptamine 2C receptor. Put shortly:
as §1

The subject of assay [5] is Rattus norvegicus. The experiment in a line: Percentage of animals emitting >80% of lever presses in LSD trained rats at a compound dose of 6.32 uM/Kg. It is filed as functional. Put shortly: as §2
For assay [6], the system named is Rattus norvegicus. The experiment in a line: Percentage of animals emitting >80% of lever presses in […] trained rats at a compound dose of 50.6 uM/Kg. Type of assay: functional. Put shortly: as §2
Assay [7] relates to Rattus norvegicus. The experiment in a line: Percentage of animals failing to emit 50 lever presses within 15 min in […] trained rats at a compound dose of 4 mg/kg. It is filed as functional. In a few lines:
as §3

Assay [8] concerns Rattus norvegicus. The experiment in a line: Percentage of animals emitting >80% of lever presses in LSD trained rats at a compound dose of 25.3 uM/Kg. It is filed as functional. In a few lines:
as §2

The test system of assay [9] is Rattus norvegicus. The experiment in a line: Percentage of animals failing to emit 50 lever presses within 15 min in […] trained rats at a compound dose of 16 mg/kg. Type of assay: functional. Put shortly: as §3
Assay [10] deals with Rattus norvegicus. The experiment in a line: Percentage of animals emitting >80% of lever presses in DOI trained rats at a compound dose of 50.6 uM/Kg. It is filed as functional. Put shortly:
as §2

Assay [11] deals with Rattus norvegicus. The experiment in a line: Percentage of animals failing to emit 50 lever presses within 15 min in LSD trained rats at a compound dose of 16 mg/kg. It is filed as functional. Put shortly: as §2
Assay [12] concerns Rattus norvegicus. The experiment in a line: Percentage of animals failing to emit 50 lever presses within 15 min in DOI trained rats at a compound dose of 16 mg/kg. Type of assay: functional. In a few lines:
as §2

Assay [13] relates to Rattus norvegicus. The experiment in a line: Percentage of animals failing to emit 50 lever presses within 15 min in LSD trained rats at a compound dose of 8.0 mg/kg. Type of assay: functional. In a few lines: as §3
Assay [14] deals with Rattus norvegicus. The experiment in a line: Percentage of animals failing to emit 50 lever presses within 15 min in DOI trained rats at a compound dose of 8 mg/kg. It is filed as functional. In a few lines: as §2
Assay [15] has as its system Rattus norvegicus. The experiment in a line: Percentage of animals emitting >80% of lever presses in […] trained rats at a compound dose of 12.6 uM/Kg. Type of assay: functional. In a few lines: as §2
Assay [16] has as its system Rattus norvegicus. The experiment in a line: Percentage of animals emitting >80% of lever presses in […] trained rats at a compound dose of 25.3 uM/Kg. Type of assay: functional. In a few lines: as §2
Assay [17] has as its system Rattus norvegicus. The experiment in a line: Percentage of animals emitting >80% of lever presses in DOI trained rats at a compound dose of 12.6 uM/Kg. Type of assay: functional. Put shortly:
as §2

The test system of assay [18] is Rattus norvegicus. The experiment in a line: Percentage of animals emitting >80% of lever presses in […] trained rats at a compound dose of 6.32 uM/Kg. Type of assay: functional. In a few lines: as §2
For assay [19], the target named is 5-hydroxytryptamine receptor 2B (Homo sapiens, UniProt P41595). The experiment in a line: Compound was tested for the displacement of [3H]5-HT from cloned human 5-hydroxytryptamine 2B receptor. Put shortly: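 Membranes from AV12 cells stably expressing human 5-HT2B, 100–150 μg protein. [3H]-5-HT was about 2 nM (1.7–2.5 nM) final. Buffer was 50 mM Tris pH 7.4 with 3 mM CaCl2, 10 μM pargyline and 0.1% ascorbic acid. Drug dilutions spanned 6 log units. Incubation was 15 min at 37 °C. Nonspecific binding used 10 μM 5-HT or 1-NP. PEI-soaked GF/B filtration, scintillation counting, triplicate, sigmoid nonlinear regression.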

The test system of assay [20] is Rattus norvegicus. The experiment in a line: Percentage of animals failing to emit 50 lever presses within 15 min in LSD trained rats at a compound dose of 4.0 mg/kg. Type of assay: functional. Put shortly:
as §3

For assay [21], the system named is Rattus norvegicus. The experiment in a line: Percentage of animals failing to emit 50 lever presses within 15 min in […] trained rats at a compound dose of 8 mg/kg. It is filed as functional. Put shortly: as §3
Assay [22] concerns Rattus norvegicus. The experiment in a line: Percentage of animals emitting >80% of lever presses in LSD trained rats at a compound dose of 12.6 uM/Kg. It is filed as functional. In a few lines: as §2
Assay [23] relates to Rattus norvegicus. The experiment in a line: Percentage of animals emitting >80% of lever presses in DOI trained rats at a compound dose of 25.3 uM/Kg. It is filed as functional. In a few lines:
as §2

The test system of assay [24] is Rattus norvegicus. The experiment in a line: Percentage of animals failing to emit 50 lever presses within 15 min in DOI trained rats at a compound dose of 4 mg/kg. It is filed as functional. In a few lines: as §2
In assay [25] the target is T2, 5-hydroxytryptamine receptor 1A (Rattus norvegicus, UniProt P19327).
T2 sequence (P19327 whole entry): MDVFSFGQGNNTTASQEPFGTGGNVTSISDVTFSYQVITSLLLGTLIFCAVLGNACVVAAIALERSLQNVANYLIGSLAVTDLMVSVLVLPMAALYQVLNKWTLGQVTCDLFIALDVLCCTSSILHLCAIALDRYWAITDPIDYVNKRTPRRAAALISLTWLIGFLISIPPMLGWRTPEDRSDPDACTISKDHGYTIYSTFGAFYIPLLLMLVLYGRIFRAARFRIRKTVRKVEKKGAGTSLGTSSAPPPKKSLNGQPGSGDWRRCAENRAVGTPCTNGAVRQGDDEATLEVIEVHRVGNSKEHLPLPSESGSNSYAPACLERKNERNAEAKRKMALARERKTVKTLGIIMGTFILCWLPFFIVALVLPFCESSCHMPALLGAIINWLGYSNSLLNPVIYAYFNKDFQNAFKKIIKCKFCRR
The experiment in a line: Compound was tested for the displacement of [3H]-8-OH- DPAT from rat brain 5-hydroxytryptamine 1A receptor. Put shortly:
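Pooled rat hippocampal membranes were preincubated at 37 °C. Buffer was 50 mM Tris HCl pH 7.4 with 0.5 mM Na2EDTA, 10 mM MgCl2, 0.1% Na ascorbate and pargyline. 200–400 μg protein was incubated with [3H]-8-OH-DPAT for 15 min at 37 °C, then GF/C filtered and scintillation counted. Nonspecific binding was defined with 10 μM 5-HT. Triplicate tubes.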

Assay [26] concerns Rattus norvegicus. The experiment in a line: Percentage of animals emitting >80% of lever presses in LSD trained rats at a compound dose of 50.6 uM/Kg. Type of assay: functional. In a few lines:
as §2

The target in assay [27] is 5-hydroxytryptamine receptor 2A (Rattus norvegicus) (UniProt P14842). The experiment in a line: Efficacy against 5-hydroxytryptamine 2A receptor. It is filed as functional.
Assay [28] concerns Rattus norvegicus. The experiment in a line: Percentage of animals emitting >80% of lever presses in rats at 0.04 mg/kg dose. It is filed as functional. In a few lines: as §2
In assay [29] the test system is Rattus norvegicus. The experiment in a line: Percentage of animals emitting >80% of lever presses in rats at 0.08 mg/kg dose. It is filed as functional. Put shortly:
as §2

The test system of assay [30] is Rattus norvegicus. The experiment in a line: Percentage of animals failing to emit 50 lever presses within 15 min in rats at 0.04 mg/kg dose. It is filed as functional. Put shortly:
as §3

The subject of assay [31] is Rattus norvegicus. The experiment in a line: Percentage of animals emitting >80% of lever presses in rats at 0.02 mg/kg dose. Type of assay: functional. Put shortly:
as §2

The subject of assay [32] is Rattus norvegicus. The experiment in a line: Percentage of animals failing to emit 50 lever presses within 15 min in rats at 0.02 mg/kg dose. Type of assay: functional. In a few lines:
as §3

For assay [33], the system named is Rattus norvegicus. The experiment in a line: Percentage of animals failing to emit 50 lever presses within 15 min in rats at 0.08 mg/kg dose. It is filed as functional. In a few lines: as §3
In assay [34] the test system is Rattus norvegicus. The experiment in a line: Percentage of animals failing to emit 50 lever presses within 15 min in at 0.01 mg/kg dose. Type of assay: functional. Put shortly: as §3
The subject of assay [35] is Rattus norvegicus. The experiment in a line: Percentage of animals emitting >80% of lever presses in rats at 0.01 mg/kg dose. Type of assay: functional. In a few lines: as §2

Where “and” joins values, the source holds several entries; their conditions need not be identical. Identical values can stand only once.

Chain of 5-hydroxytryptamine receptor 2A (Rattus norvegicus) (P14842 whole entry): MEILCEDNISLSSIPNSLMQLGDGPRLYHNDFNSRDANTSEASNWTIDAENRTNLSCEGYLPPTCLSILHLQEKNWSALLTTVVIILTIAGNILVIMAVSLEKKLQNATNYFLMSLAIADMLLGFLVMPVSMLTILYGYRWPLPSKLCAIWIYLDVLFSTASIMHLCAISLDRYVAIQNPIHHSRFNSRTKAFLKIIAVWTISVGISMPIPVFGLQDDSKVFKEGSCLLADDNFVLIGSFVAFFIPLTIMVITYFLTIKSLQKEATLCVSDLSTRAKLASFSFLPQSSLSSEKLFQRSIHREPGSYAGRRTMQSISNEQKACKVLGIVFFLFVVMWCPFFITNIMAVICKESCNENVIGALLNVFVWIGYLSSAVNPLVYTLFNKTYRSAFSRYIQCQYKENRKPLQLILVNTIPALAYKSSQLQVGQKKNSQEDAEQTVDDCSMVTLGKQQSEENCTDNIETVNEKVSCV
Chain of 5-hydroxytryptamine receptor 2A (P28223 whole entry): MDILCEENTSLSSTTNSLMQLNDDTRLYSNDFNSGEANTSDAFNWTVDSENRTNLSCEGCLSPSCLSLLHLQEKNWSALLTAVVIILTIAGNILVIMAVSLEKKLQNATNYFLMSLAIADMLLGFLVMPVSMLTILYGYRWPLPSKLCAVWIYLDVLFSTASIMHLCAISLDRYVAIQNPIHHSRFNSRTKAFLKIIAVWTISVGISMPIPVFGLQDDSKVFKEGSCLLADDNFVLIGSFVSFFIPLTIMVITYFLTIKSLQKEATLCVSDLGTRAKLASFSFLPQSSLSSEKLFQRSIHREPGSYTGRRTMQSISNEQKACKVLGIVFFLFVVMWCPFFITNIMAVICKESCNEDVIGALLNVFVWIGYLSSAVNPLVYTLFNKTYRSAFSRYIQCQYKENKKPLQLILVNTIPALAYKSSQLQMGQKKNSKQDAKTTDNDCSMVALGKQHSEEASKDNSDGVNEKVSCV
Chain of 5-hydroxytryptamine receptor 2B (P41595 whole entry): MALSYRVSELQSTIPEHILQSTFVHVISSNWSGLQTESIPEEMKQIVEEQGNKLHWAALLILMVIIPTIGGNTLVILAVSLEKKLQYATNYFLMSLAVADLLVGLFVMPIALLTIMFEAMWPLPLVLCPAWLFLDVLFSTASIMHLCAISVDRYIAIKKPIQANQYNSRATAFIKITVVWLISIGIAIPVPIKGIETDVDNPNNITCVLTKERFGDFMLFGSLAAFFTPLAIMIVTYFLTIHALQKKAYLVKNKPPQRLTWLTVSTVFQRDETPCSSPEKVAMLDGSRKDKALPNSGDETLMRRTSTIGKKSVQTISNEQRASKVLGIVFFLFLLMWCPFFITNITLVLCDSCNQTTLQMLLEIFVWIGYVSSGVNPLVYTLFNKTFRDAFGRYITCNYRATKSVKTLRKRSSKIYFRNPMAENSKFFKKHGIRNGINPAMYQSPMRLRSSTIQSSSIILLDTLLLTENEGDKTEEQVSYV

As usually defined, the Ki is the equilibrium dissociation constant of an inhibitor or competing ligand from its target. The low end stands for a stronger hold on the target, the high end for a looser hold on the target. On to `CN(C)CCc1c[nH]c2ccsc12`, for which the Ki in assay [1] worked out at 276 nM; in assay [4], 64 nM; in [19], 214 nM; in [25], 76 nM. Besides, the D in the assay on Rattus norvegicus [2] turned out to be 25%; in the assay with Rattus norvegicus [3], 8%; with Rattus norvegicus [7], 30%; with Rattus norvegicus [9] it was 0%; in the assay with Rattus norvegicus [11], 62.5%; in the assay with Rattus norvegicus [12], 62.5%. Also, the D was determined as 36% with Rattus norvegicus [13]; 78% in the assay with Rattus norvegicus [14]; 22% in the assay with Rattus norvegicus [20]; 22% in the assay with Rattus norvegicus [21]; 11% with Rattus norvegicus [24]. Moreover, the SDL was determined as 0% with Rattus norvegicus [5]; 83% in the assay on Rattus norvegicus [6]; 12.5% with Rattus norvegicus [8]; 0% in the assay with Rattus norvegicus [10]; 57% with Rattus norvegicus [15]; 71% in the assay on Rattus norvegicus [16]. For the same molecule, the SDL is on record as 37.5% with Rattus norvegicus [17]; 50% in the assay with Rattus norvegicus [18]; 43% in the assay on Rattus norvegicus [22]; 0% with Rattus norvegicus [23]; 0% with Rattus norvegicus [26].

Broadly, the ED50 is the dose at which the effect has come halfway, by size or by number of responders. A high value points to a need for a large dose. `CCN(CC)C(=O)[C@@H]1C=C2c3cccc4[nH]cc(c34)C[C@H]2N(C)C1` [LYSERGIDE]: in assay [27], the ED50 is 0.037 µmol.kg-1 and 0.016 mg/kg. Moreover, the SDL with Rattus norvegicus [28] is 81%; with Rattus norvegicus [29], 100%; in the assay on Rattus norvegicus [31] it was 62%; with Rattus norvegicus [35], 31%. Moreover, the D with Rattus norvegicus [30] was found to be 0%; in the assay on Rattus norvegicus [32], 7%; in the assay on Rattus norvegicus [33], 0%; with Rattus norvegicus [34] it was 0%.
